According to ChEMBL document CHEMBL3779809, “Bioactive Enmein-Type ent-Kaurane Diterpenoids from Isodon phyllostachys” (J Nat Prod, 2016):
Calls of active or inactive are those of the source. The rule behind the calls is not given here.

Key:
SW480 [1] = assay: Cytotoxicity against human SW480 cells assessed as cell viability after 48 hrs by MTS assay; format: functional, cell-based; settings: SW480, 48 h
Method in brief: (§1)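 Cells grown in RPMI-1640 or DMEM with 10% FBS at 37 °C, 5% CO2. Seeded, incubated 12 h, then exposed to a range of concentrations in triplicate for 48 h. Viability read by MTS reduction to formazan. IC50 calculated by Reed and Muench method; cis-platin positive control.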

A549 [2] = assay: Cytotoxicity against human A549 cells assessed growth inhibition at 40 uM after 48 hrs by MTS assay relative to control; format: functional
Method in brief: (§2)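 Cultured in RPMI-1640 or DMEM with 10% FBS at 37 °C under 5% CO2. Cells seeded, given 12 h at 37 °C, then treated with compound at 40 μM for 48 h. Growth inhibition measured by MTS assay (formazan colorimetry).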

MCF7 [3] = assay: Cytotoxicity against human MCF7 cells assessed as cell viability after 48 hrs by MTS assay; format: functional, cell-based; settings: MCF7, 48 h; method in brief: as §1
HL-60 = assay: Cytotoxicity against human HL60 cells assessed growth inhibition at 40 uM after 48 hrs by MTS assay relative to control; format: functional; method in brief: as §2
MCF7 [4] = assay: Cytotoxicity against human MCF7 cells assessed growth inhibition at 40 uM after 48 hrs by MTS assay relative to control; format: functional; method in brief: as §2
[5] = Cytotoxicity against human SMMC7721 cells assessed as cell viability after 48 hrs by MTS assay; format: functional, cell-based; settings: SMMC-7721, 48 h; method in brief: as §1
SW480 [6] = assay: Cytotoxicity against human SW480 cells assessed growth inhibition at 40 uM after 48 hrs by MTS assay relative to control; format: functional; method in brief: as §2
SMMC-7721 = assay: Cytotoxicity against human SMMC7721 cells assessed growth inhibition at 40 uM after 48 hrs by MTS assay relative to control; format: functional; method in brief: as §2
[7] = Cytotoxicity against human HL60 cells assessed as cell viability after 48 hrs by MTS assay; format: functional, cell-based; settings: HL-60, 48 h; method in brief: as §1
A549 [8] = assay: Cytotoxicity against human A549 cells assessed as cell viability after 48 hrs by MTS assay; format: functional, cell-based; settings: A549, 48 h; method in brief: as §1

Structure (SMILES) | IC50 (SW480 [1]) [µM] | growth inhibition (GI) (A549 [2]) | IC50 (MCF7 [3]) [µM] | growth inhibition (GI) (HL-60) | growth inhibition (GI) (MCF7 [4]) | IC50 [5] [µM] | growth inhibition (GI) (SW480 [6]) | growth inhibition (GI) (SMMC-7721) | IC50 [7] [µM] | IC50 (A549 [8]) [µM]
C=C1C(=O)[C@]23C[C@@H]1C[C@@H](O)[C@H]2C12CO[C@@H](O)[C@@H]1C(C)(C)[C@@H](O)C[C@@H]2OC3=O (stereo not given in full) | > 40 | inactive | > 40 | inactive | inactive | > 40 | inactive | inactive | > 40 | > 40
C[C@H]1C(=O)[C@]23C[C@@H]1CC[C@H]2C12[C@H](O)OC[C@@H]1C(C)(C)CC[C@@H]2OC3=O (stereo not given in full) | > 40 | inactive | > 40 | inactive | inactive | > 40 | inactive | inactive | > 40 | > 40
C[C@H]1C(=O)[C@]23C[C@@H]1CC[C@H]2C12CO[C@@H](O)[C@@H]1C(C)(C)[C@@H](O)C[C@@H]2OC3=O (stereo not given in full) | > 40 | inactive | > 40 | inactive | inactive | > 40 | inactive | inactive | > 40 | > 40
C=C1[C@H]2CC[C@@H]3[C@](C2)(C(=O)O[C@H]2C[C@@H]4OC5O[C@@H](O)[C@H](C4(C)C)[C@@]523)[C@@H]1O | > 40 | inactive | > 40 | inactive | inactive | > 40 | inactive | inactive | > 40 | > 40
CC1(C)[C@@H]2C[C@@H]3OC(=O)[C@@]45C[C@H](CC[C@H]4[C@]34C(O[C@@H](O)[C@H]14)O2)[C@](C)(O)C5=O | > 40 | inactive | > 40 | inactive | inactive | > 40 | inactive | inactive | > 40 | > 40
CO[C@@H]1OC(O)C23[C@H](CCC(C)(C)[C@@H]12)OC(=O)[C@@]12C[C@H](CC[C@@H]31)[C@@H](C)C2=O (stereo not given in full) | > 40 | inactive | > 40 | inactive | inactive | > 40 | inactive | inactive | > 40 | > 40
CO[C@@H]1O[C@@H](O)[C@@H]2C(C)(C)CC[C@@H]3OC(=O)[C@@]45C[C@H](CC[C@H]4C132)[C@@H](C)C5=O (stereo not given in full) | > 40 | inactive | > 40 | inactive | inactive | > 40 | inactive | inactive | > 40 | > 40
COC[C@H]1C(=O)[C@]23C[C@@H]1C[C@@H](O)[C@H]2C12CO[C@@H](O)[C@@H]1C(C)(C)CC[C@@H]2OC3=O (stereo not given in full) | > 40 | inactive | > 40 | inactive | inactive | > 40 | inactive | inactive | > 40 | > 40
C[C@H]1C(=O)[C@]23C[C@@H]1CC[C@H]2C12C(O)O[C@@H](O)[C@@H]1C(C)(C)CC[C@@H]2OC3=O (stereo not given in full) | > 40 | inactive | > 40 | inactive | inactive | > 40 | inactive | inactive | > 40 | > 40
C[C@@H]1C(=O)[C@]23C[C@@H]1CC[C@H]2C12CO[C@@H](O)[C@@H]1C(C)(C)CC[C@@H]2OC3=O (stereo not given in full) | > 40 | inactive | > 40 | inactive | inactive | > 40 | inactive | inactive | > 40 | > 40
C[C@H]1C(=O)[C@]23C[C@@H]1C[C@@H](O)[C@H]2C12CO[C@@H](O)[C@@H]1C(C)(C)CC[C@@H]2OC3=O (stereo not given in full) | > 40 | inactive | > 40 | inactive | inactive | > 40 | inactive | inactive | > 40 | > 40
COC[C@@H]1C(=O)[C@]23C[C@@H]1C[C@@H](O)[C@H]2C12CO[C@@H](O)[C@@H]1C(C)(C)CC[C@@H]2OC3=O (stereo not given in full) | > 40 | inactive | > 40 | inactive | inactive | > 40 | inactive | inactive | > 40 | > 40
C=C1[C@H]2C[C@@H](O)[C@H]3C45CO[C@@H]6OC[C@](C)(CC[C@@H]4OC(=O)[C@]3(C2)[C@@H]1O)[C@@H]65 (stereo not given in full) | > 40 | inactive | > 40 | inactive | inactive | > 40 | inactive | inactive | > 40 | > 40
C[C@]12CC[C@@H]3OC(=O)[C@@]45C[C@H](C[C@@H](O)[C@@H]4[C@]34CO[C@H](OC1)[C@H]24)[C@@]1(CCC2=C(O1)[C@]13C[C@@H]2C[C@@H](O)[C@@H]1[C@]12CO[C@@H]4OC[C@](C)(CC[C@@H]1OC3=O)[C@@H]42)C5=O | > 40 | inactive | > 40 | inactive | inactive | > 40 | inactive | inactive | > 40 | > 40
C[C@H]1C(=O)[C@]23C[C@@H]1CC[C@H]2C12[C@H](CCC(C)(C)[C@H]1CO[C@@H]2O)OC3=O (stereo not given in full) | > 40 | inactive | > 40 | inactive | inactive | > 40 | inactive | inactive | > 40 | > 40
C[C@H]1C(=O)[C@]23C[C@@H]1CC[C@H]2C12CO[C@@H](O)[C@@H]1C(C)(C)CC[C@@H]2OC3=O (stereo not given in full) | > 40 | inactive | > 40 | inactive | inactive | > 40 | inactive | inactive | > 40 | > 40
C=C1[C@H]2CC[C@H]3C45C(O)O[C@@H](OC)[C@@H]4C(C)(C)CC[C@@H]5OC(=O)[C@]3(C2)[C@@H]1O (stereo not given in full) | > 40 | inactive | > 40 | inactive | inactive | > 40 | inactive | inactive | > 40 | > 40
CO[C@H]1O[C@@H](O)[C@@H]2C(C)(C)CC[C@@H]3OC(=O)[C@@]45C[C@H](CC[C@H]4C132)[C@@H](C)C5=O (stereo not given in full) | > 40 | inactive | > 40 | inactive | inactive | > 40 | inactive | inactive | > 40 | > 40
C=C1C(=O)[C@]23C[C@@H]1C[C@@H](O)[C@H]2C12C(O)O[C@@H]4OC(O)[C@](C)(CC[C@@H]1OC3=O)[C@@H]42 (stereo not given in full) | > 40 | inactive | > 40 | inactive | inactive | > 40 | inactive | inactive | > 40 | > 40
